Values belong to the compound of their own block, whether it stands above or below them.
Key:
[1] = biological target: T1, MCL-1 (Homo sapiens, UniProt Q07820); test: FP; type: binding; details: FP MCL-1 Ki
[2] = Atropoisomer stability in solution; type: physicochemical
[3] = In vivo PK characteristics; set-up: species or system mice; details: mouse, iv, 12.5 mg/kg
[4] = biological target: T1, MCL-1; test: QA; type: binding; details: for Ki: QA MCL-1 Ki
[5] = test system: cleaved PARP; test: In vivo PD: increase of cleaved PARP in AMO1 xenografted mice; details: for PARP activation (fold): AMO1 xenografted mice, 16 h after i.v. bolus treatment at 12.5 mg/kg
Summary of the method: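 Female CB-17 SCID mice (6–7 weeks) were implanted s.c. with 5 × 10⁶ AMO-1 cells in 50:50 medium:Matrigel. At ~200 mm³ tumor volume they were randomized, n = 3 per group. Test compound in 20% HPbCD/25 mM HCl was given as a single 12.5 mg/kg i.v. bolus. Cleaved PARP increase was measured in tumors 16 h later.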

[6] = test system: NCI-H929 cells; test: MTT cell viability assay of NCI H929 cell line; type: cell-based
[7] = test system: human multiple myeloma cell line xenograft (AMO-1); test: AMO-1 efficacy model; type: in vivo, mice; details: QD5, i.v. bolus; for %TGI (day): D14
Summary of the method: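 Female CB-17 SCID mice (6–7 weeks) received 5 × 10⁶ AMO-1 cells s.c. in the right flank, in 50:50 growth medium:Matrigel. At ~200 mm³ they were randomized, n = 8. Freshly prepared test compound in 20% HPbCD/25 mM HCl was given i.v. daily ×5. Calipers were read 2–3×/week; volume = length × width²/2. TGI was taken at the control group's last day and at maximum; TGD used a 500 mm³ median.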

[8] = indole analogue versus preceding benzofurane/benzothiophene analogues

T1 sequence (Q07820 whole entry): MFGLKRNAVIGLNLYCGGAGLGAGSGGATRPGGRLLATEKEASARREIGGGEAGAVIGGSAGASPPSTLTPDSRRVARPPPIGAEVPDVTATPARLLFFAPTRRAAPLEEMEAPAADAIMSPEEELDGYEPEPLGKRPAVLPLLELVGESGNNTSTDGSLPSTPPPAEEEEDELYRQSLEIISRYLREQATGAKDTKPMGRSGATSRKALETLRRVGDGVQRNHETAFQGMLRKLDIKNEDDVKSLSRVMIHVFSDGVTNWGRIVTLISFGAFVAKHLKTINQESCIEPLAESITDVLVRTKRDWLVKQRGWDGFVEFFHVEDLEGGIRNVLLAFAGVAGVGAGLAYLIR

Structure (SMILES): CCc1c(-c2cccc(Cl)c2C)c2c(N[C@H](Cc3ccccc3)C(=O)O)ncnc2n1C (single isomer, unassigned) [Compound 2b, N-[(5Sa)-5-(3-Chloro-2-methylphenyl)-6-ethyl-7-methyl-7H-pyrrolo[2,3-d]pyrimidin-4-yl]-D-phenylalanine]
Ki [1]: 8.7 µM
atropoisomer stability [2]: stable under the testing conditions

Structure (SMILES): Cc1c(Cl)cccc1-c1c2n(c3ncnc(N[C@H](Cc4ccccc4)C(=O)O)c13)CCC2 [Compound 11, N-[5-(3-Chloro-2-methylphenyl)-7,8-dihydro-6H-pyrimido[5,4-b]pyrrolizin-4-yl]-D-phenylalanine]
atropoisomer stability [2]: facile interconversion of the atropoisomers in solution

Structure (SMILES): COc1ccccc1-c1nccc(COc2ccccc2C[C@@H](Oc2ncnc3sc(-c4ccc(F)cc4)c(-c4ccc(OCCN5CCN(C)CC5)c(Cl)c4C)c23)C(=O)O)n1 [Compound 16a, (2R)-2-{[(5Sa)-5-{3-Chloro-2-methyl-4-[2-(4-methylpiperazin-1-yl)ethoxy]phenyl}-6-(4-fluorophenyl)thieno[2,3-d]pyrimidin-4-yl]oxy}-3-(2-{[2-(2-methoxyphenyl)pyrimidin-4-yl]methoxy}phenyl)propanoic Acid]
AUC [3]: 34000 ng·h/mL
clearance [3]: 6 mL/min/kg

Structure (SMILES): COc1ccccc1-c1nccc(COc2ccccc2C[C@@H](Oc2nccc3nc(-c4ccc(F)cc4)c(-c4ccc(OCCN5CCN(C)CC5)c(Cl)c4C)n23)C(=O)O)n1 [Compound 26, (2R)-2-{[(3Ra)-3-{3-Chloro-2-methyl-4-[2-(4-methylpiperazin-1-yl)ethoxy]phenyl}-2-(4-fluorophenyl)imidazo[1,2-c]pyrimidin-5-yl]oxy}-3-(2-{[2-(2-methoxyphenyl)pyrimidin-4-yl]methoxy}phenyl)propanoic Acid]
Ki [4]: 8.2 nM
drop in affinity ([4]; compared to 16a): 200 fold
drop in cellular activity ([6]; compared to 16a): 200 fold

The remaining compounds from weak to strong by Ki [4], led by results:

Ki [4]: 2.3 nM
drop of on-target affinity [4, 8]: ca. 2 fold
Structure (SMILES): COc1ccccc1-c1nccc(COc2ccccc2C[C@@H](Oc2cccc3c2c(-c2ccc(OCCN4CCN(C)CC4)c(Cl)c2C)c(-c2ccc(F)cc2)n3C)C(=O)O)n1 [Compound 22, (2R)-2-{[(3Sa)-3-{3-Chloro-2-methyl-4-[2-(4-methylpiperazin-1-yl)ethoxy]phenyl}-2-(4-fluorophenyl)-1-methyl-1H-indol-4-yl]oxy}-3-(2-{[2-(2-methoxyphenyl)pyrimidin-4-yl]methoxy}phenyl)propanoic Acid]
drop of cellular activity [6, 8]: ca. 2 fold

Ki [4]: 1.8 nM
Structure (SMILES): COc1ccccc1-c1nccc(COc2ccccc2C[C@@H](Oc2cccc3sc(-c4ccc(F)cc4)c(-c4ccc(OCCN5CCN(C)CC5)c(Cl)c4C)c23)C(=O)O)n1 [Compound 20, (2R)-2-{[(3Sa)-3-{3-Chloro-2-methyl-4-[2-(4-methylpiperazin-1-yl)ethoxy]phenyl}-2-(4-fluorophenyl)-1-benzothiophen-4-yl]oxy}-3-(2-{[2-(2-methoxyphenyl)pyrimidin-4-yl]methoxy}phenyl)propanoic Acid]
PARP activation (fold) [5]: 156 fold

Ki [4]: 1.2 nM
drop in affinity ([4]; compared to 16b): 2–4 fold
Structure (SMILES): COc1ccccc1-c1nccc(COc2ccccc2C[C@@H](Nc2nccc3sc(-c4ccc(F)cc4)c(-c4ccc(OCCN5CCN(C)CC5)c(Cl)c4C)c23)C(=O)O)n1 [Compound 19, N-[3-{3-Chloro-2-methyl-4-[2-(4-methylpiperazin-1-yl)ethoxy]phenyl}-2-(4-fluorophenyl)thieno[3,2-c]pyridin-4-yl]-2-{[2-(2-methoxyphenyl)pyrimidin-4-yl]methoxy}-D-phenylalanine]
drop in cellular activity ([6]; compared to 16b): 2–4 fold

Ki [4]: 0.64 nM
fold less active ([4]; compared to 16a, affinity and activity): about 20 fold
atropoisomer stability [2]: rapid isomerization
Structure (SMILES): COc1ccccc1-c1nccc(COc2ccccc2C[C@@H](Oc2ncnc3c2c(-c2ccc(OCCN4CCN(C)CC4)c(Cl)c2C)c(-c2ccc(F)cc2)n3C)C(=O)O)n1 [Compound 23, (2R)-2-[(5Sa)-5-[3-Chloro-2-methyl-4-[2-(4-methylpiperazin-1-yl)ethoxy]phenyl]-6-(4-fluorophenyl)-7-methyl-pyrrolo[2,3-d]pyrimidin-4-yl]oxy-3-[2-[[2-(2-methoxyphenyl)pyrimidin-4-yl]methoxy]phenyl]propanoic Acid]
PARP activation (fold) [5]: 5 fold

Ki [4]: 0.61 nM
atropoisomer stability [2]: stable in solution
Structure (SMILES): COc1ccccc1-c1nccc(COc2ccccc2C[C@@H](Nc2ncnc3oc(-c4ccc(F)cc4)c(-c4ccc(OCCN5CCN(C)CC5)c(Cl)c4C)c23)C(=O)O)n1 [Compound 25, N-[(5Sa)-5-{3-Chloro-2-methyl-4-[2-(4-methylpiperazin-1-yl)ethoxy]phenyl}-6-(4-fluorophenyl)furo[2,3-d]pyrimidin-4-yl]-2-{[2-(2-methoxyphenyl)pyrimidin-4-yl]methoxy}-D-phenylalanine]
PARP activation (fold) [5]: 60 fold
PARP activation, fold less ([5]; than for the hydroxy acid analogue): about 2 fold

Ki [4]: 0.1 nM
Structure (SMILES): COc1ccccc1-c1nccc(COc2ccccc2C[C@@H](Oc2ccnc3sc(-c4ccc(F)cc4)c(-c4ccc(OCCN5CCN(C)CC5)c(Cl)c4C)c23)C(=O)O)n1 [Compound 17, (2R)-2-{[(3Sa)-3-{3-Chloro-2-methyl-4-[2-(4-methylpiperazin-1-yl)ethoxy]phenyl}-2-(4-fluorophenyl)thieno[2,3-b]pyridin-4-yl]oxy}-3-(2-{[2-(2-methoxyphenyl)pyrimidin-4-yl]methoxy}phenyl)propanoic Acid]
PARP activation (fold) [5]: 12 fold

Ki [4]: 0.036 nM
AUC [3]: 56000 ng·h/mL
clearance [3]: 2.5 mL/min/kg
Structure (SMILES): COc1ccccc1-c1nccc(COc2ccccc2C[C@@H](Oc2ncnc3oc(-c4ccc(F)cc4)c(-c4ccc(OCCN5CCN(C)CC5)c(Cl)c4C)c23)C(=O)O)n1 [Compound 24, (2R)-2-{[5-{3-Chloro-2-methyl-4-[2-(4-methylpiperazin-1-yl)ethoxy]phenyl}-6-(4-fluorophenyl)furo[2,3-d]pyrimidin-4-yl]oxy}-3-(2-{[2-(2-methoxyphenyl)pyrimidin-4-yl]methoxy}phenyl)propanoic Acid]
cellular activity, fold less ([6]; than 16a): 10 fold
PARP activation (fold) [5]: 129 fold
time to reach 500 mm^3 (median of the group) ([7]; 6.25 mpk): 28
%TGI (day) ([7]; 6.25 mpk): 103.5 (D14) %
%TGI max (day) ([7]; 6.25 mpk, d7): 122.7 (d7) %
time to reach 500 mm^3 (median of the group) ([7]; 12.5 mpk): 37
%TGI (day) ([7]; 12.5 mpk): 107.7 (D14) %
%TGI max (day) ([7]; 12.5 mpk, d2): 184.8 (d2) %
atropoisomer stability [2]: equilibrate rapidly in solution to give a 1:1 mixture

Source: publication PMC8412899 (ACS Omega, 2021)
